Assay results as given in article PMC9710334 (BMJ Open Gastroenterology, 2022).
“Also recorded” adds a separate entry of the source.

Key:
[1] = test system: CBP/β-catenin; conditions: cited from earlier work
[2] = test system: patients with liver cirrhosis induced by hepatitis B or C virus; conditions: cited from earlier work
[3] = test system: patients with advanced primary biliary cholangitis; test: Phase 1 trial: adverse events graded by CTCAE v4.0, safety and tolerability; assay type: in vivo, human
Method in brief: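 Seven advanced PBC patients (stage III or higher) received OP-724 iv at 280 (n=6) or 380 (n=1) mg/m2 over 4 hours, twice weekly for 12 cycles, after a single dose given 7 days before cycle 1. AEs and laboratory results were recorded throughout and graded by CTCAE v4.0. The primary endpoint was SAEs where drug causality could not be excluded.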

[4] = test system: liver fibrosis models; conditions: cited from earlier work

C[C@H]1[C@H]2N(C(=O)CN(C)N2C(=O)NCc2ccccc2)[C@@H](Cc2ccc(OP(=O)(O)O)cc2)C(=O)N1Cc1cccc2cccnc12 [OP-724]
inhibition of the interaction between CBP and β-catenin [1]: selectively inhibits | liver dysfunction reported as SAE ([2]; one patient at level 3 (380 mg/m^2/4 hours), PRI-724-2101 study ref 25): severe liver dysfunction | harmful effects in humans ([2]; phase 1 or 1/2a clinical trials ref 24 25): does not have harmful effects in humans | albumin level ([2]; previous clinical trials ref 24 25): increase in the albumin level | Abdominal discomfort, Grade 1, patients n (%) ([3]; 280 mg/m^2/4 hours (n=6)): 2 (33%) | Abdominal discomfort, Grade 2, patients n (%) ([3]; 280 mg/m^2/4 hours (n=6)): 0 | Abdominal discomfort, Grades 3–5, patients n (%) ([3]; 280 mg/m^2/4 hours (n=6)): 0 | Back pain, Grade 1, patients n (%) ([3]; 280 mg/m^2/4 hours (n=6)): 0 | Back pain, Grade 2, patients n (%) ([3]; 280 mg/m^2/4 hours (n=6)): 1 (17%) | Back pain, Grades 3–5, patients n (%) ([3]; 280 mg/m^2/4 hours (n=6)): 0 | Constipation, Grade 1, patients n (%) ([3]; 280 mg/m^2/4 hours (n=6)): 1 (17%) | Constipation, Grade 2, patients n (%) ([3]; 280 mg/m^2/4 hours (n=6)): 0 | Constipation, Grades 3–5, patients n (%) ([3]; 280 mg/m^2/4 hours (n=6)): 0 | Dermatitis contact, Grade 1, patients n (%) ([3]; 280 mg/m^2/4 hours (n=6)): 1 (17%) | Dermatitis contact, Grade 2, patients n (%) ([3]; 280 mg/m^2/4 hours (n=6)): 0 | Dermatitis contact, Grades 3–5, patients n (%) ([3]; 280 mg/m^2/4 hours (n=6)): 0 | Diarrhoea, Grade 1, patients n (%) ([3]; 280 mg/m^2/4 hours (n=6)): 1 (17%) | Diarrhoea, Grade 2, patients n (%) ([3]; 280 mg/m^2/4 hours (n=6)): 0 | Diarrhoea, Grades 3–5, patients n (%) ([3]; 280 mg/m^2/4 hours (n=6)): 0 | Dry skin, Grade 1, patients n (%) ([3]; 280 mg/m^2/4 hours (n=6)): 0 | Dry skin, Grade 2, patients n (%) ([3]; 280 mg/m^2/4 hours (n=6)): 1 (17%) | Dry skin, Grades 3–5, patients n (%) ([3]; 280 mg/m^2/4 hours (n=6)): 0 | Fever, Grade 1, patients n (%) ([3]; 280 mg/m^2/4 hours (n=6)): 1 (17%) | Fever, Grade 2, patients n (%) ([3]; 280 mg/m^2/4 hours (n=6)): 0 | Fever, Grades 3–5, patients n (%) ([3]; 280 mg/m^2/4 hours (n=6)): 0 | Haemorrhage, Grade 1, patients n (%) ([3]; 280 mg/m^2/4 hours (n=6)): 0 | Haemorrhage, Grade 2, patients n (%) ([3]; 280 mg/m^2/4 hours (n=6)): 1 (17%) | Haemorrhage, Grades 3–5, patients n (%) ([3]; 280 mg/m^2/4 hours (n=6)): 0 | Hepatic function abnormal, Grade 1, patients n (%) ([3]; 280 mg/m^2/4 hours (n=6)): 1 (17%) | Hepatic function abnormal, Grade 2, patients n (%) ([3]; 280 mg/m^2/4 hours (n=6)): 1 (17%) | Hepatic function abnormal, Grades 3–5, patients n (%) ([3]; 280 mg/m^2/4 hours (n=6)): 0 | Infusion site extravasation, Grade 1, patients n (%) ([3]; 280 mg/m^2/4 hours (n=6)): 0 | Infusion site extravasation, Grade 2, patients n (%) ([3]; 280 mg/m^2/4 hours (n=6)): 1 (17%) | Infusion site extravasation, Grades 3–5, patients n (%) ([3]; 280 mg/m^2/4 hours (n=6)): 0 | Nasopharyngitis, Grade 1, patients n (%) ([3]; 280 mg/m^2/4 hours (n=6)): 0 | Nasopharyngitis, Grade 2, patients n (%) ([3]; 280 mg/m^2/4 hours (n=6)): 0 | Nasopharyngitis, Grades 3–5, patients n (%) ([3]; 280 mg/m^2/4 hours (n=6)): 0 | Nausea, Grade 1, patients n (%) ([3]; 280 mg/m^2/4 hours (n=6)): 1 (17%) | Nausea, Grade 2, patients n (%) ([3]; 280 mg/m^2/4 hours (n=6)): 0 | Nausea, Grades 3–5, patients n (%) ([3]; 280 mg/m^2/4 hours (n=6)): 0 | Open angle glaucoma, Grade 1, patients n (%) ([3]; 280 mg/m^2/4 hours (n=6)): 0 | Open angle glaucoma, Grade 2, patients n (%) ([3]; 280 mg/m^2/4 hours (n=6)): 1 (17%) | Open angle glaucoma, Grades 3–5, patients n (%) ([3]; 280 mg/m^2/4 hours (n=6)): 0 | Renal impairment, Grade 1, patients n (%) ([3]; 280 mg/m^2/4 hours (n=6)): 1 (17%) | Renal impairment, Grade 2, patients n (%) ([3]; 280 mg/m^2/4 hours (n=6)): 0 | Renal impairment, Grades 3–5, patients n (%) ([3]; 280 mg/m^2/4 hours (n=6)): 0 | Tooth fracture, Grade 1, patients n (%) ([3]; 280 mg/m^2/4 hours (n=6)): 1 (17%) | Tooth fracture, Grade 2, patients n (%) ([3]; 280 mg/m^2/4 hours (n=6)): 0 | Tooth fracture, Grades 3–5, patients n (%) ([3]; 280 mg/m^2/4 hours (n=6)): 0 | Vomiting, Grade 1, patients n (%) ([3]; 280 mg/m^2/4 hours (n=6)): 1 (17%) | Vomiting, Grade 2, patients n (%) ([3]; 280 mg/m^2/4 hours (n=6)): 0 | Vomiting, Grades 3–5, patients n (%) ([3]; 280 mg/m^2/4 hours (n=6)): 0 | Abdominal discomfort, Grade 1, patients n (%) ([3]; 380 mg/m^2/4 hours (n=1)): 0 | Abdominal discomfort, Grade 2, patients n (%) ([3]; 380 mg/m^2/4 hours (n=1)): 0 | Abdominal discomfort, Grades 3–5, patients n (%) ([3]; 380 mg/m^2/4 hours (n=1)): 0 | Back pain, Grade 1, patients n (%) ([3]; 380 mg/m^2/4 hours (n=1)): 0 | Back pain, Grade 2, patients n (%) ([3]; 380 mg/m^2/4 hours (n=1)): 0 | Back pain, Grades 3–5, patients n (%) ([3]; 380 mg/m^2/4 hours (n=1)): 0 | Constipation, Grade 1, patients n (%) ([3]; 380 mg/m^2/4 hours (n=1)): 0 | Constipation, Grade 2, patients n (%) ([3]; 380 mg/m^2/4 hours (n=1)): 0 | Constipation, Grades 3–5, patients n (%) ([3]; 380 mg/m^2/4 hours (n=1)): 0 | Dermatitis contact, Grade 1, patients n (%) ([3]; 380 mg/m^2/4 hours (n=1)): 0 | Dermatitis contact, Grade 2, patients n (%) ([3]; 380 mg/m^2/4 hours (n=1)): 0 | Dermatitis contact, Grades 3–5, patients n (%) ([3]; 380 mg/m^2/4 hours (n=1)): 0 | Diarrhoea, Grade 1, patients n (%) ([3]; 380 mg/m^2/4 hours (n=1)): 0 | Diarrhoea, Grade 2, patients n (%) ([3]; 380 mg/m^2/4 hours (n=1)): 0 | Diarrhoea, Grades 3–5, patients n (%) ([3]; 380 mg/m^2/4 hours (n=1)): 0 | Dry skin, Grade 1, patients n (%) ([3]; 380 mg/m^2/4 hours (n=1)): 0 | Dry skin, Grade 2, patients n (%) ([3]; 380 mg/m^2/4 hours (n=1)): 0 | Dry skin, Grades 3–5, patients n (%) ([3]; 380 mg/m^2/4 hours (n=1)): 0 | Fever, Grade 2, patients n (%) ([3]; 380 mg/m^2/4 hours (n=1)): 0 | Fever, Grades 3–5, patients n (%) ([3]; 380 mg/m^2/4 hours (n=1)): 0 | Haemorrhage, Grade 1, patients n (%) ([3]; 380 mg/m^2/4 hours (n=1)): 0 | Haemorrhage, Grade 2, patients n (%) ([3]; 380 mg/m^2/4 hours (n=1)): 0 | Haemorrhage, Grades 3–5, patients n (%) ([3]; 380 mg/m^2/4 hours (n=1)): 0 | Hepatic function abnormal, Grade 1, patients n (%) ([3]; 380 mg/m^2/4 hours (n=1)): 0 | Hepatic function abnormal, Grades 3–5, patients n (%) ([3]; 380 mg/m^2/4 hours (n=1)): 0 | Infusion site extravasation, Grade 1, patients n (%) ([3]; 380 mg/m^2/4 hours (n=1)): 0 | Infusion site extravasation, Grade 2, patients n (%) ([3]; 380 mg/m^2/4 hours (n=1)): 0 | Infusion site extravasation, Grades 3–5, patients n (%) ([3]; 380 mg/m^2/4 hours (n=1)): 0 | Nasopharyngitis, Grade 2, patients n (%) ([3]; 380 mg/m^2/4 hours (n=1)): 0 | Nasopharyngitis, Grades 3–5, patients n (%) ([3]; 380 mg/m^2/4 hours (n=1)): 0 | Nausea, Grade 1, patients n (%) ([3]; 380 mg/m^2/4 hours (n=1)): 0 | Nausea, Grade 2, patients n (%) ([3]; 380 mg/m^2/4 hours (n=1)): 0 | Nausea, Grades 3–5, patients n (%) ([3]; 380 mg/m^2/4 hours (n=1)): 0 | Open angle glaucoma, Grade 1, patients n (%) ([3]; 380 mg/m^2/4 hours (n=1)): 0 | Open angle glaucoma, Grade 2, patients n (%) ([3]; 380 mg/m^2/4 hours (n=1)): 0 | Open angle glaucoma, Grades 3–5, patients n (%) ([3]; 380 mg/m^2/4 hours (n=1)): 0 | Renal impairment, Grade 1, patients n (%) ([3]; 380 mg/m^2/4 hours (n=1)): 0 | Renal impairment, Grade 2, patients n (%) ([3]; 380 mg/m^2/4 hours (n=1)): 0 | Renal impairment, Grades 3–5, patients n (%) ([3]; 380 mg/m^2/4 hours (n=1)): 0 | Tooth fracture, Grade 1, patients n (%) ([3]; 380 mg/m^2/4 hours (n=1)): 0 | Tooth fracture, Grade 2, patients n (%) ([3]; 380 mg/m^2/4 hours (n=1)): 0 | Tooth fracture, Grades 3–5, patients n (%) ([3]; 380 mg/m^2/4 hours (n=1)): 0 | Vomiting, Grade 1, patients n (%) ([3]; 380 mg/m^2/4 hours (n=1)): 0 | Vomiting, Grade 2, patients n (%) ([3]; 380 mg/m^2/4 hours (n=1)): 0 | Vomiting, Grades 3–5, patients n (%) ([3]; 380 mg/m^2/4 hours (n=1)): 0 | incidence of SAEs (primary endpoint) ([3]; all patients (0/7), 280 or 380 mg/m^2/4 hours iv two times weekly, 12 weeks): 0% | patients who developed general/systemic disorder and administration site status ([3]; all patients (3/7)): 42.9% | patients who developed hepatobiliary system disorder ([3]; all patients (3/7)): 42.9% | patients who developed gastrointestinal disorder ([3]; all patients (4/7)): 57.1% | occurrence rate of side effects ([3]; all patients (6/7)): 85.7% | occurrence rate of AEs ([3]; all patients (7/7)): 100% | abdominal discomfort (most common AEs) ([3]; all seven patients): 29% | abnormal hepatic function (most common AEs) ([3]; all seven patients): 43% | recommended dosage ([3]; iv infusion two times weekly for 12 weeks, patients with advanced PBC): 280 mg/m^2/4 hours | emetogenicity ([3]; managed with standard-of-care antiemetics): mildly or moderately emetogenic | grade of drug-induced liver injury leading to withdrawal ([3]; one patient in the 380 mg/m^2/4 hours cohort): grade 2 | serious adverse events (in words) ([3]; seven patients, 280 or 380 mg/m^2/4 hours iv two times weekly, 12 weeks): did not occur; also recorded: no SAE was observed | deaths related to drug administration ([3]; seven patients, administration period): no deaths related to drug administration were observed | fragility fractures ([3]; this study): no fragility fractures were recorded | antifibrotic effect [4]: exerts antifibrotic effects
